According to PMC9553801 (Clinical Pharmacokinetics, 2022):
“And” between values parts separate entries of the source, which are not always exact repeats. Equal values may be shown once. Read-outs that look alike come from different tables or passages of the source. Blank lines part the entries; values can stand above or below the compound they belong to.

Assays:
[1] = patients with severe renal impairment (CrCL of 15 mL/min) compared with healthy participants; cited from earlier work
[2] = type: in vivo, human; settings: for AUC / AUC(0-t) / AUC(0-inf) / Cmax / Tmax / half-life: human, plasma, po, 60 mg; for AUC: AUC96, single oral 60 mg; for AUC / AUC(0-t) / AUC(0-inf) / Cmax / %Urt (percentage dose recovered in urine) / CLT/F (apparent total body clearance): adjusted geometric mean (%CV); for AUC(0-t): AUCt; for AUC(0-t) / AUC(0-inf) / Cmax / Tmax / half-life / %Urt (percentage dose recovered in urine) / CLT/F (apparent total body clearance): single oral 60 mg; for Cmax: n = 8; for Tmax: median (minimum–maximum); for half-life: T½ (terminal plasma half-life), mean (SD)
Procedure, shortened: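 There were three eGFR-defined groups (MDRD; n = 8 each, matched by age, weight and sex). Each participant received one oral 60 mg dose after a standard meal, with serial plasma and urine collection. Plasma concentrations were measured by validated LC-MS/MS. Urine recovery was the sum of concentration × urine volume per collection interval, expressed as % of dose. CLT/F came from plasma concentration-time data. Values are adjusted geometric mean (%CV).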

[3] = Milvexian plasma protein binding by LC-MS/MS; type: in vitro ADME, human; settings: adjusted geometric mean (%CV); for fraction unbound: human, plasma, %fu (fraction of unbound drug)
Procedure, shortened: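 The severe group had eGFR < 30 mL/min/1.73 m2 (MDRD) and no dialysis, and received a single oral 60 mg dose after a standard meal. A designated protein-binding blood sample was analysed for […] test compound by validated LC-MS/MS. Results were reported as adjusted geometric mean (%CV).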

Safety and tolerability = type: in vivo, human; settings: for Any AE / Headache / Somnolence: single oral 60 mg
aPTT = assay: Activated partial thromboplastin time; type: in vivo, human; settings: for aPTT percentage change from baseline at mean peak: single oral 60 mg
Procedure, shortened: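 Participants (n = 8 per group) were grouped by eGFR (MDRD formula): normal ≥ 90, moderate ≥ 30 to ≤ 59, or severe < 30 mL/min/1.73 m2 (not on dialysis). They were matched by age, body weight and sex. Each received a single oral dose of test compound after a standard meal. aPTT was an exploratory PD biomarker, measured by a validated central-laboratory assay. Baseline was predose Day 1.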

[4] = Linear regression of log-transformed PK parameters versus eGFR or CrCL; type: in vivo, human; settings: for increase in overall exposure: regression analysis
[5] = previous first-in-human study; cited from earlier work
[6] = patients undergoing dialysis compared with healthy participants; cited from earlier work
[7] = single dose 60 mg, all 24 participants
[8] = moderate renal impairment, n = 8
[9] = CrCL 30 vs CrCL 90 mL/min, CrCL-based regression
[10] = eGFR 15 vs eGFR 90 mL/min/1.73 m^2, eGFR-based regression
[11] = eGFR 30 vs eGFR 90 mL/min/1.73 m^2, eGFR-based regression

SMILES: COc1ccc(-n2nc(C(N)=O)c3c2C(=O)N(c2ccc(N4CCCCC4=O)cc2)CC3)cc1 [apixaban]
increase in exposure [1]: 44%

AUC ([2]; moderate renal impairment): 5020 ng·h/mL | AUC ([2]; normal renal function): 3880 ng·h/mL | AUC ([2]; severe renal impairment): 7170 ng·h/mL | AUC(0-t) ([2]; moderate renal impairment): 5000 ng·h/mL | AUC(0-t) ([2]; normal renal function): 3860 ng·h/mL | AUC(0-t) ([2]; severe renal impairment): 7090 ng·h/mL | AUC(0-inf) ([2]; moderate renal impairment): 5150 ng·h/mL | AUC(0-inf) ([2]; normal renal function): 3920 ng·h/mL | AUC(0-inf) ([2]; severe renal impairment): 7410 ng·h/mL | Cmax ([2]; moderate renal impairment (eGFR ≥ 30 to ≤ 59)): 406 ng/mL | Cmax ([2]; normal renal function (eGFR ≥ 90)): 462 ng/mL | Cmax ([2]; severe renal impairment (eGFR < 30)): 462 ng/mL | Tmax ([2]; moderate renal impairment): 4.75 h | Tmax ([2]; normal renal function): 4.5 h | Tmax ([2]; severe renal impairment): 5 h | half-life ([2]; moderate renal impairment): 18 h | half-life ([2]; normal renal function): 13.8 h | half-life ([2]; severe renal impairment): 17.7 h | %Urt (percentage dose recovered in urine) ([2]; moderate renal impairment): 7.64 (33) % | CLT/F (apparent total body clearance) ([2]; moderate renal impairment): 11.6 L/h and 11.6 (32) L/h | %Urt (percentage dose recovered in urine) ([2]; normal renal function): 10.5 (45) % | CLT/F (apparent total body clearance) ([2]; normal renal function): 15.3 L/h and 15.3 (36) L/h | %Urt (percentage dose recovered in urine) ([2]; severe renal impairment): 3.14 (75) % | CLT/F (apparent total body clearance) ([2]; severe renal impairment): 8.10 L/h and 8.10 (37) L/h | fraction unbound ([3]; moderate renal impairment): 0.0881 | fraction unbound ([3]; normal renal function): 0.0885 | fraction unbound ([3]; severe renal impairment): 0.084 | %Protein binding ([3]; severe renal impairment): 91.5 (1) % | increase in AUCt ([4]; CrCL 15 vs CrCL 90 mL/min, CrCL-based regression): 49% | increase in AUCt [4, 9]: 38% | increase in AUC∞ [4, 9]: 40% | increase in AUCt [4, 10]: 50% | increase in AUC∞ [4, 10]: 54% | increase in AUCt [4, 11]: 39% | increase in AUC∞ [4, 11]: 41% | increase in overall exposure ([4]; moderate renal impairment group): approximately 40% | increase in overall exposure ([4]; severe renal impairment group): ~50%
SMILES: C[C@@H]1CCC[C@H](n2cnc(-c3cc(Cl)ccc3-n3cc(Cl)nn3)cc2=O)c2cc(ccn2)-c2c(cnn2C(F)F)NC1=O [milvexian, Milvexian]
participants reporting headache (Safety and tolerability; [7]): 8.3% | participants reporting one AE (Safety and tolerability; [7]): 12.5% | participants reporting somnolence (Safety and tolerability; [7]): 4.2% | bleeding events (Safety and tolerability; single dose 60 mg, all renal function groups): No bleeding events were reported | Any AE (Safety and tolerability; [8]): 1 (12.5) n (%) | Headache (Safety and tolerability; [8]): 1 (12.5) n (%) | Somnolence (Safety and tolerability; [8]): 0 n (%) | Any AE (Safety and tolerability; normal renal function, n = 8): 1 (12.5) n (%) | Headache (Safety and tolerability; normal renal function, n = 8): 0 n (%) | Somnolence (Safety and tolerability; normal renal function, n = 8): 1 (12.5) n (%) | Any AE (Safety and tolerability; severe renal impairment, n = 8): 1 (12.5) n (%) | Headache (Safety and tolerability; severe renal impairment, n = 8): 1 (12.5) n (%) | Somnolence (Safety and tolerability; severe renal impairment, n = 8): 0 n (%) | Any AE (Safety and tolerability; total, N = 24): 3 (12.5) n (%) | Headache (Safety and tolerability; total, N = 24): 2 (8.3) n (%) | Somnolence (Safety and tolerability; total, N = 24): 1 (4.2) n (%) | aPTT percentage change from baseline at mean peak (aPTT; moderate renal impairment, 5 h postdose): 97% | aPTT percentage change from baseline at mean peak (aPTT; normal renal function, 5 h postdose): 127% | aPTT percentage change from baseline at mean peak (aPTT; severe renal impairment, 6 h postdose): 100% | effect on aPTT (aPTT; single oral dose, all renal function groups): concentration-dependent prolongation of aPTT | renal excretion [5]: below 20%

SMILES: O=C(NC[C@H]1CN(c2ccc(N3CCOCC3=O)cc2)C(=O)O1)c1ccc(Cl)s1 [rivaroxaban]
increase in exposure [6]: 56%
